Screens as filed in PubChem BioAssay.
Sampled rows, rich in hits. Any-hit rate of the full collection: about 2.4%.
NR2E3 ag-1 – inhibitors of NR2E3-RetCOR corepressor binding, primary screen, NR2E3 agonist project, biochemical, TR-FRET, GST-NR2E3, biotin-RetCOR; Photoreceptor-specific nuclear receptor (Homo sapiens), Q9Y5X4; 1536-well; inhibition of corepressor binding, % at 4.78 µM; hit rate 0.12% among 320,000;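 active means percent inhibition above the cutoff of mean plus 3 SD of all tested compounds, set per screening campaign, cut at about 20% in these data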
Target sequence (Q9Y5X4 whole entry, looked up): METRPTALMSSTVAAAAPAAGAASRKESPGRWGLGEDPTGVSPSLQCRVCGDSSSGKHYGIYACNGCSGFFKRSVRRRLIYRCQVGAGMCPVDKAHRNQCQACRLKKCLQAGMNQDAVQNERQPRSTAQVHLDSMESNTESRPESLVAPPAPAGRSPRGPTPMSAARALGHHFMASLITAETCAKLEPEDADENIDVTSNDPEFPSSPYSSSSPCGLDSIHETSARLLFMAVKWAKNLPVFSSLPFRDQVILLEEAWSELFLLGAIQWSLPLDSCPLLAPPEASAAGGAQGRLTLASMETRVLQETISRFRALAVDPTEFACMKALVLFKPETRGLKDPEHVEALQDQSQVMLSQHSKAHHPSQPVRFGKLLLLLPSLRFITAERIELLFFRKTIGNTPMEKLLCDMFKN
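Material: NR2E3–RetCOR corepressor complex | Quantity: 1.35 nM GST-tagged NR2E3 final | Schedule: 5 h at 4 °C | Replication: Singlicate compound wells | Reagent: RetCOR corepressor, biotinylated, 7 nM | Controls: Biotin wells as high control, 0.6% DMSO wells as low control | Signal: TR-FRET, Eu(K)-anti-GST donor, streptavidin-D2 acceptor, ex 340, em 617/671 nm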
aDG glyco up – activators of alpha-DG glycosylation, primary screen, uHTS, Pro5-aDG cells, AlphaScreen. hit rate 0.22% among 360,000. AID 624168, 2012. alpha-DG glycosylation AlphaScreen (IIH6); 0% Pro5, 100% B10-LARGE cell signal. activation, % at 10 µM;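 active means activation of at least 8% versus controls, or a plate z-score of at least 8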;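 further: Pro5 are CHO cells carrying HIG-tagged alpha-DG that lacks glycosylation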
NR2E3 ag-2 – NR2E3 agonists in two-hybrid cells, primary screen, cell-based, luminescence, CHO-S, Gal4-NCOR/VP16-NR2E3; luciferase; hit rate 0.35% among 360,000; inhibition of corepressor binding, % at 3.98 µM; Photoreceptor-specific nuclear receptor (Homo sapiens), Q9Y5X4;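 active means inhibition above the mean of all tested compounds plus 3 SD, cut at about 70% in these data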;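 further: higher means lower luciferase signal from less NR2E3 corepressor binding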
MPTP block – mitochondrial permeability transition pore inhibitors, primary screen, biochemical, isolated mouse mitochondria, absorbance; inhibition, % at 10 µM; hit rate 1.4% among 360,000; Ca2+ swelling absorbance, 30 min;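 active means inhibition of 50% or more, scaled per plate between neutral and stimulator controls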
697 NFkB inh – inhibitors of PMA/ionomycin-induced NF-kB reporter, 697 cells, primary screen, B-cell NF-kB inhibitor project, cell-based, luminescence, uHTS. hit rate 0.33% among 330,000. AID 435022, 2010. 697 B-cell NF-kB luciferase reporter, 16 h. inhibition, % at 4 µM; in the data active means inhibition above about 35%
Jurkat NFkB inh – inhibitors of induced NF-kB luciferase reporter, primary screen, TCR NF-kB activation inhibitor project, cell-based, luminescence, uHTS. inhibition, % at 4 µM. hit rate 0.53% among 330,000. Jurkat, PMA/ionomycin-induced NF-kB luciferase reporter; in the data active means inhibition above about 50%
Jurkat NFkB conf – PMA/ionomycin-induced NF-kB reporter inhibitors, Jurkat retest, confirmation, T-cell NF-kB inhibitor project, cell-based, luminescence, single concentration; shares compounds with Jurkat NFkB inh; Jurkat NF-kB luciferase, 16 h; inhibition, % at 4 µM; hit rate 27% among 2,700; AID 435020, 2010;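 active means inhibition reaching about 45% at 4 µM in either replicate, limit read from the data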
Large screens that a line does not name were inactive (follow-up assays come after a bar, where shown).

COc1cc2nc(NC(=O)c3ccco3)sc(=O)c2cc1OC	Jurkat NFkB inh 80 | Jurkat NFkB conf 89
COc1cccc(-c2cc(=O)c3cc(NC(=O)c4ccc(Cl)cc4)ccc3[nH]2)c1	Jurkat NFkB inh 78.1 | Jurkat NFkB conf inactive
Oc1c(C=C2N=c3ccccc3=N2)sc(=S)n1-c1ccc(F)cc1	none
CC(C)Oc1ccccc1C1CC(=O)Nc2cc3c(cc21)OCCO3 (stereo not given)	Jurkat NFkB inh 78.1 | Jurkat NFkB conf 50.7
OC(Cn1cncn1)(c1ccc(F)cc1)c1ccc(Cl)cc1 (stereo not given)	none
COCCOc1ccc(C(F)(F)F)cc1NC(=O)c1ccc(F)cc1	none
S=C1NC[C@H](c2ccccc2)N1CCCCC1CCCCC1	none
COc1ccc(-n2cc(-c3ccc(C)cc3)[n+]3c2SCC3)cc1	Jurkat NFkB inh 59.6 | Jurkat NFkB conf 55.7
Cn1c(=O)c2cc(NC(=S)NCc3ccccc3F)ccc2n1Cc1cccc(C(F)(F)F)c1	none (no result: NR2E3 ag-1, 697 NFkB inh, Jurkat NFkB inh)
CCN(CC(=O)Nc1cc(C)on1)CC(=O)Nc1ccccc1C(F)(F)F	none
O=S1(=O)C=C(Sc2nc3cc(Cl)ccc3o2)c2ccccc21	Jurkat NFkB inh 97 | Jurkat NFkB conf 90
COc1ccc(C(=O)NCCc2nnc3ccc(SCC(=O)NCc4ccccc4)nn23)cc1	none
COc1ccccc1NC(CC(=O)c1ccccc1)C(=O)OCC(=O)c1ccc(Br)cc1 (stereo not given)	none | Jurkat NFkB conf inactive
CC1=C(C(=O)OC(C)C)C(C)NC(=O)N1 (stereo not given)	none
CN1CCN(CCCCC(=O)c2ccccc2)CC1	none
N#C/C(=N\Nc1cccc(F)c1)C(=N)N1CCCCCC1	none | Jurkat NFkB conf inactive
CC1CCN(C(=O)CN2C(=O)NC(C)(c3ccc4ccccc4c3)C2=O)CC1 (stereo not given)	Jurkat NFkB inh 59.5 (no result: NR2E3 ag-1) | Jurkat NFkB conf inactive
C=CCNc1nc(-c2ccc(Cl)cc2)cs1	none | Jurkat NFkB conf inactive
COc1cc(C(=O)OCC(=O)Nc2sccc2C(N)=O)cc(OC)c1OC	Jurkat NFkB inh 53.9 | Jurkat NFkB conf inactive
Cc1ccc2oc(C(=O)Nc3cc(C)on3)c(C)c2c1	none | Jurkat NFkB conf inactive
CCc1ccc(C(=O)NC(C(=O)NCC2CCCO2)C(C)C)cc1 (stereo not given)	none
COc1ccccc1C(=O)Nc1nc2cc3c(cc2s1)OCCO3	none | Jurkat NFkB conf inactive
CC(=O)NCCNC(=O)c1ccc(Sc2ccccc2)c([N+](=O)[O-])c1	none
CCOc1ccc(S(=O)(=O)N2CCN=C2c2ccccc2)cc1	Jurkat NFkB inh 54.2 | Jurkat NFkB conf inactive
CCOC(=O)c1ccc(Nc2cnc3ccccc3n2)cc1	none | Jurkat NFkB conf inactive
O=C(O)CN1C(=O)C2(OCCO2)c2cc(Br)ccc21	none
COc1ccc(-c2nnc(C(C)Nc3cccc(C(=O)NC4CC4)c3)o2)cc1 (stereo not given)	none (no result: NR2E3 ag-1)
CN1/C(=C\C(=O)c2cccc([N+](=O)[O-])c2)Sc2ccccc21	none | Jurkat NFkB conf inactive
CCc1ccc(NC(=O)C(=S)NC2CCCCC2)cc1	none | Jurkat NFkB conf inactive
Cc1onc(C(=O)Nc2sc3c(c2C#N)CCCC3)c1[N+](=O)[O-]	none
Cc1cccc(N2CCN(C(=O)c3ccc(CS(=O)(=O)c4ccccc4C)o3)CC2C)c1 (stereo not given)	Jurkat NFkB inh 65.1 | Jurkat NFkB conf 51.9
Cc1c(Cl)cccc1NC(=S)NCCc1ccccn1	none
O=C1CCCc2nc(N3CCc4ccccc43)ncc21	none | Jurkat NFkB conf inactive
Cc1ccc(NS(=O)(=O)c2c(C(=O)N3CCCCCC3)c(C)n(C)c2C)cc1C	none
